Assay results as given in ChEMBL document CHEMBL2375213, “Synthesis and anticancer activity of novel spiro-isoxazoline and spiro-isoxazolidine derivatives of α-santonin” (Eur J Med Chem, 2013).

How the values were obtained:
HEp-2 = assay: Antiproliferative activity against human Hep2 cells after 48 hrs by sulforhodamine B assay; format: functional, cell-based; settings: HEp-2, 48 h
MCF7 = assay: Antiproliferative activity against human MCF7 cells after 48 hrs by sulforhodamine B assay; format: functional, cell-based; settings: MCF7, 48 h
PC-3 [1] = assay: Cell cycle arrest in human PC3 cells assessed as accumulation at subG1 phase at 1 uM after 24 hrs by propidium iodide staining-based FACS flow cytometric analysis (reference value: 13.1%); format: functional
How it was run: (§1)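 PC-3 cells (1×10^6/well) exposed 24 h to test agent at 1, 5 or 10 μM. Cells washed twice in ice-cold PBS, fixed in 70% ethanol for 30 min, then treated with RNase A (0.1 mg/mL, 37 °C, 30 min). Propidium iodide staining 30 min on ice in the dark. DNA content read by flow cytometry with 488 nm excitation and doublet discrimination, 10,000 events.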

PC-3 [2] = assay: Cell cycle arrest in human PC3 cells assessed as accumulation at M phase at 5 uM after 24 hrs by propidium iodide staining-based FACS flow cytometric analysis (reference value: 3%); format: functional; how it was run: as §1
PC-3 [3] = assay: Cell cycle arrest in human PC3 cells assessed as accumulation at subG1 phase at 10 uM after 24 hrs by propidium iodide staining-based FACS flow cytometric analysis (reference value: 13.1%); format: functional; how it was run: as §1
PC-3 [4] = assay: Cell cycle arrest in human PC3 cells assessed as accumulation at M phase at 1 uM after 24 hrs by propidium iodide staining-based FACS flow cytometric analysis (reference value: 3%); format: functional; how it was run: as §1
PC-3 [5] = assay: Cell cycle arrest in human PC3 cells assessed as accumulation at M phase at 10 uM after 24 hrs by propidium iodide staining-based FACS flow cytometric analysis (reference value: 3%); format: functional; how it was run: as §1
PC-3 [6] = assay: Cell cycle arrest in human PC3 cells assessed as accumulation at S phase at 1 uM after 24 hrs by propidium iodide staining-based FACS flow cytometric analysis (reference value: 8.5%); format: functional; how it was run: as §1
A549 = assay: Antiproliferative activity against human A549 cells after 48 hrs by sulforhodamine B assay; format: functional, cell-based; settings: A549, 48 h
PC-3 [7] = assay: Antiproliferative activity against human PC3 cells after 48 hrs by sulforhodamine B assay; format: functional, cell-based; settings: PC-3, 48 h
PC-3 [8] = assay: Cell cycle arrest in human PC3 cells assessed as accumulation at S phase at 10 uM after 24 hrs by propidium iodide staining-based FACS flow cytometric analysis (reference value: 8.5%); format: functional; how it was run: as §1
PC-3 [9] = assay: Cell cycle arrest in human PC3 cells assessed as accumulation at S phase at 5 uM after 24 hrs by propidium iodide staining-based FACS flow cytometric analysis (reference value: 8.5%); format: functional; how it was run: as §1
PC-3 [10] = assay: Cell cycle arrest in human PC3 cells assessed as accumulation at G0/G1 phase at 10 uM after 24 hrs by propidium iodide staining-based FACS flow cytometric analysis (reference value: 68.2%); format: functional; how it was run: as §1
PC-3 [11] = assay: Cell cycle arrest in human PC3 cells assessed as accumulation at subG1 phase at 5 uM after 24 hrs by propidium iodide staining-based FACS flow cytometric analysis (reference value: 13.1%); format: functional; how it was run: as §1
HCT-116 = assay: Antiproliferative activity against human HCT116 cells after 48 hrs by sulforhodamine B assay; format: functional, cell-based; settings: HCT-116, 48 h
PC-3 [12] = assay: Cell cycle arrest in human PC3 cells assessed as accumulation at G0/G1 phase at 1 uM after 24 hrs by propidium iodide staining-based FACS flow cytometric analysis (reference value: 68.2%); format: functional; how it was run: as §1
PC-3 [13] = assay: Cell cycle arrest in human PC3 cells assessed as accumulation at G0/G1 phase at 5 uM after 24 hrs by propidium iodide staining-based FACS flow cytometric analysis (reference value: 68.2%); format: functional; how it was run: as §1
THP-1 = assay: Antiproliferative activity against human THP1 cells after 48 hrs by sulforhodamine B assay; format: functional, cell-based; settings: THP-1, 48 h
PC-3 [14] = assay: Cell cycle arrest in human PC3 cells assessed as accumulation at subG1 phase after 24 hrs by propidium iodide staining-based FACS flow cytometric analysis; format: functional; how it was run: as §1
[15] = molecular target: Transcription factor p65 (Homo sapiens) (UniProt Q04206); assay: Inhibition of NFkappaB p65 in nuclear extract of human PC3 cells assessed as reduction in binding to consensus DNA sequence at 5 uM after 24 hrs relative to control; format: cell-based; settings: PC-3
How it was run: (§2)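 PC-3 cells (5×10^6) treated 24 h at varied concentrations. Nuclear extract made by hypotonic lysis (HEPES/KOH pH 7.9) followed by high-salt extraction. Nuclear protein (20 µg) incubated overnight at 4 °C in wells carrying immobilized NF-κB DNA consensus element, then anti-p65 primary antibody 1 h and HRP secondary 1 h. Substrate 30 min, OD 450 nm, normalized to untreated control = 100%.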

[16] = molecular target: Transcription factor p65 (Homo sapiens) (UniProt Q04206); assay: Inhibition of NFkappaB p65 in nuclear extract of human PC3 cells assessed as reduction in binding to consensus DNA sequence at 1 uM after 24 hrs relative to control; format: cell-based; settings: PC-3; how it was run: as §2
[17] = molecular target: Transcription factor p65 (Homo sapiens) (UniProt Q04206); assay: Inhibition of NFkappaB p65 in nuclear extract of human PC3 cells assessed as reduction in binding to DNA response element after 24 hrs; format: cell-based; settings: PC-3; how it was run: as §2
[18] = molecular target: Transcription factor p65 (Homo sapiens) (UniProt Q04206); assay: Inhibition of NFkappaB p65 in nuclear extract of human PC3 cells assessed as reduction in binding to consensus DNA sequence at 10 uM after 24 hrs relative to control; format: cell-based; settings: PC-3; how it was run: as §2

Transcription factor p65 (Homo sapiens), sequence (Q04206 whole entry): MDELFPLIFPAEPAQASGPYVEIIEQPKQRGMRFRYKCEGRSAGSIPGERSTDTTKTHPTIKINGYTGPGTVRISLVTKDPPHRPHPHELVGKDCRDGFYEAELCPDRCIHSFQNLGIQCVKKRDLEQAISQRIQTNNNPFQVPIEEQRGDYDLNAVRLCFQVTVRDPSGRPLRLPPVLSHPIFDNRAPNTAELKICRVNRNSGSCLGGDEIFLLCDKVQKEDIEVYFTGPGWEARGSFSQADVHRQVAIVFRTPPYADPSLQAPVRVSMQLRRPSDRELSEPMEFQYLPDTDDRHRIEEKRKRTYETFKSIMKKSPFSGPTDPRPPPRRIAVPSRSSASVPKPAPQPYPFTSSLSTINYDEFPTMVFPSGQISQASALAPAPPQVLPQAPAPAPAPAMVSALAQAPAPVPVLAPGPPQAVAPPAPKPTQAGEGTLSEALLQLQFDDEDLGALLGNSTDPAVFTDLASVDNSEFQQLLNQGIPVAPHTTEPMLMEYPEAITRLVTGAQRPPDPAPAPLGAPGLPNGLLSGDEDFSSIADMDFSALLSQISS

| SMILES | IC50 (HEp-2) [µM] | IC50 (MCF7) [µM] | Activity (PC-3 [2]) [%] | IC50 (A549) [µM] | IC50 (PC-3 [7]) [µM] | Activity (PC-3 [9]) [%] | Activity (PC-3 [11]) [%] | IC50 (HCT-116) [µM] | Activity (PC-3 [13]) [%] | IC50 (THP-1) [µM] | other results |
| --- | --- | --- | --- | --- | --- | --- | --- | --- | --- | --- | --- |
| CC1=C2[C@H]3OC(=O)C4(C[C@H](c5ccc(Br)cc5)N(c5ccccc5)O4)[C@@H]3CC[C@@]2(C)C=CC1=O (some centres not stated) | 100 | 0.8 | 0.8 | 100 | 0.1 | 4.4 | 34.7 | 100 | 55.8 | 0.3 | Activity (PC-3 [1]): 33.8%; Activity (PC-3 [3]): 42.8%; Activity (PC-3 [4]): 1.6%; Activity (PC-3 [5]): 1.3%; Activity (PC-3 [6]): 4.2%; Activity (PC-3 [8]): 4.9%; Activity (PC-3 [10]): 53.2%; Activity (PC-3 [12]): 55.3%; Activity (PC-3 [14]): Dose-dependent effect |
| CC[C@@]1(O)C(=O)OCc2c1cc1n(c2=O)Cc2cc3ccccc3nc2-1 [CAMPTOTHECIN] |  |  | 4.76 |  |  | 4.94 | 60.44 |  | 30.17 |  |  |
| CC1=C2[C@H]3OC(=O)C4(C[C@@H](c5ccc(Br)cc5)N(c5ccccc5)O4)[C@@H]3CC[C@@]2(C)C=CC1=O (some centres not stated) | 65 | 0.3 | 1.2 | 31 | 0.01 | 4.5 | 39.7 | 37 | 43.5 | 0.5 | inhibition [15]: 43%; Activity (PC-3 [1]): 25.6%; Activity (PC-3 [3]): 67.9%; Activity (PC-3 [4]): 2%; inhibition [16]: 20%; inhibition [17]: Dose-dependent effect; Activity (PC-3 [5]): 0.4%; Activity (PC-3 [6]): 6.2%; Activity (PC-3 [8]): 0.4%; Activity (PC-3 [10]): 3.1%; Activity (PC-3 [12]): 60.9%; inhibition [18]: 57%; Activity (PC-3 [14]): Dose-dependent effect |
| CC1=C2[C@H]3OC(=O)C4(CC(c5c(Cl)cccc5Cl)=NO4)[C@@H]3CC[C@@]2(C)C=CC1=O (some centres not stated) | 15 | 27 |  | 100 | 100 |  |  | 10 |  | 100 |  |
| CC1=C2[C@H]3OC(=O)C4(CC(c5ccc6ccccc6c5)=NO4)[C@@H]3CC[C@@]2(C)C=CC1=O (some centres not stated) | 100 | 30 |  | 2.9 | 0.6 |  |  | 100 |  | 0.4 |  |
| CC1=C2[C@H]3OC(=O)C4(CC(c5cccc(F)c5)=NO4)[C@@H]3CC[C@@]2(C)C=CC1=O (some centres not stated) | 100 | 0.4 |  | 0.7 | 100 |  |  | 100 |  | 100 |  |
| CC1=C2[C@H]3OC(=O)C4(CC(c5ccc(F)cc5)=NO4)[C@@H]3CC[C@@]2(C)C=CC1=O (some centres not stated) | 100 | 100 |  | 61 | 100 |  |  | 100 |  | 100 |  |
| COc1ccc(C2=NOC3(C2)C(=O)O[C@@H]2C4=C(C)C(=O)C=C[C@]4(C)CC[C@H]23)cc1 (some centres not stated) | 100 | 0.02 |  | 0.2 | 100 |  |  | 52 |  | 7.9 |  |
| CC1=C2[C@H]3OC(=O)C4(C[C@H](c5cc(F)cc(F)c5)N(c5ccccc5)O4)[C@@H]3CC[C@@]2(C)C=CC1=O (some centres not stated) | 100 | 0.09 |  | 100 | 0.7 |  |  | 0.09 |  | 25 |  |
